Assay results published in ChEMBL document CHEMBL4811229, “Leveraging Peptaibol Biosynthetic Promiscuity for Next-Generation Antiplasmodial Therapeutics” (J Nat Prod, 2021).
≈ marks a conversion by molar mass, not a printed value. Where a SMILES comes first, the peptide text is derived from it.

Key:
Plasmodium falciparum [1] = experiment: Antiplasmodial activity against chloroquine-resistant Plasmodium falciparum FCR3 infected in human erythrocytes assessed as parasite growth inhibition; assay type: functional, organism-based; conditions: FCR-3/Gambia, Erythrocyte
Plasmodium falciparum [2] = experiment: Antiplasmodial activity against chloroquine-resistant Plasmodium falciparum K1 infected in human erythrocytes assessed as parasite growth inhibition; assay type: functional, organism-based; conditions: K1, Erythrocyte
Plasmodium falciparum [3] = experiment: Antiplasmodial activity against multidrug-resistant Plasmodium falciparum Dd2 infected in human A-positive erythrocytes assessed as reduction in parasitemia incubated for 72 hrs by fluorescence-based SYBR-Green-1 assay; assay type: functional, organism-based; conditions: Dd2, Erythrocyte
[4] = Selectivity index, ratio of EC50 for human HepG2 cells to EC50 for antiplasmodial activity against multidrug-resistant Plasmodium falciparum Dd2 infected in human A-positive erythrocytes; assay type: toxicity, cell-based; conditions: read-out: Ratio EC50
HepG2 = experiment: Cytotoxicity against human HepG2 cells assessed as decrease in cell viability measured after 48 hrs by MTS assay; assay type: cell-based; conditions: HepG2, 48 h
How it was run: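 After 48 h at 37 °C and 5% CO2, MTS was added for 4 h and absorbance read at 490 nm. Values were normalized to Triton X-100-lysed wells (0% growth) and untreated wells. EC50 is the mean of triplicate experiments.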

Plasmodium falciparum [5] = experiment: Antiplasmodial activity against Plasmodium falciparum assessed as parasite growth inhibition; assay type: functional

Row | Compound | EC50 (Plasmodium falciparum [1]) | EC50 (Plasmodium falciparum [2]) | EC50 (Plasmodium falciparum [3]) | selectivity ratio [4] | EC50 (HepG2) | MIC (Plasmodium falciparum [5])
1 | CCCCCCC/C=C\CCCCCCCC(=O)N[C@H](C(=O)N1C[C@H](C)C[C@H]1C(=O)N[C@H](C(=O)N[C@@H](CC(N)=O)C(N)=O)C(C)C)[C@@H](C)O (HELM PEPTIDE1{[CCCCCCC/C=C\CCCCCCCC(=O)[*:2]].T.[C[C@@H]1C[C@@H](C(=O)[*:2])N([*:1])C1].V.N.[am]}$$$$V2.0) | 150 nM | 150 nM |  |  |  | 
2 | CC[C@H](C)[C@H](NC(=O)[C@H](C)NC(=O)[C@@H]1CCCN1C(=O)C(C)(C)NC(=O)[C@H](CC(C)C)NC(=O)[C@H](CCC(N)=O)NC(=O)C(C)(C)NC(C)=O)C(=O)NC(C)(C)C(=O)N1CCC[C@H]1C(=O)NC(C)(C)C(=O)N[C@@H](CC(C)C)C(=O)N[C@](C)(CC)C(=O)N1CCC[C@H]1C(=O)N[C@H](CO)CC(C)C |  |  | 630 nM | > 40 | > 25000 nM | 
3 | CC[C@H](C)[C@H](NC(=O)C(C)(C)NC(=O)[C@H](CCC(N)=O)NC(=O)C(C)(C)NC(=O)C(C)(C)NC(=O)[C@H](C)NC(=O)[C@H](C)NC(=O)[C@H](C)NC(=O)C(C)(C)NC(C)=O)C(=O)NC(C)(C)C(=O)NCC(=O)N[C@@H](CC(C)C)C(=O)NC(C)(C)C(=O)N1CCC[C@H]1C(=O)N[C@H](C(=O)NC(C)(C)C(=O)N[C@](C)(CC)C(=O)N[C@@H](CCC(N)=O)C(=O)N[C@@H](CCC(N)=O)C(=O)N[C@H](CO)Cc1ccccc1)C(C)C |  |  | 520 nM | 6 | 3350 nM | 
4 | CCC(=O)CCCCC[C@@H]1NC(=O)[C@H]2CCCCN2C(=O)[C@H]([C@@H](C)CC)NC(=O)[C@H](Cc2cn(OC)c3ccccc23)NC1=O [APICIDIN] |  |  |  |  |  | 0.19 µM (≈ 0.119 µg/mL)
5 | CCCCCCC/C=C\CCCCCCCC(=O)N[C@H](C(=O)N1C[C@H](C)C[C@H]1C(=O)N[C@H](C(=O)N[C@@H](CC(N)=O)C(=O)N[C@@H](C)[C@H]1N[C@@H](CO)[C@H](O)[C@@H](CCCCCCCCCCCCC)O1)C(C)C)[C@@H](C)O | 150 nM | 150 nM |  |  |  | 
6 | CC[C@H](C)[C@H](NC(=O)[C@H](CO)NC(=O)[C@@H]1CCCN1C(=O)C(C)(C)NC(=O)[C@H](CC(C)C)NC(=O)[C@H](CC(N)=O)NC(=O)C(C)(C)NC(C)=O)C(=O)NC(C)(C)C(=O)N1CCC[C@H]1C(=O)NC(C)(C)C(=O)N[C@@H](CC(C)C)C(=O)NC(C)(C)C(=O)N1CCC[C@H]1C(=O)N[C@H](CO)CC(C)C (HELM PEPTIDE1{[ac].[Aib].N.L.[Aib].P.S.I.[Aib].P.[Aib].L.[Aib].P.[CC(C)C[C@@H](CO)N[*:1]]}$$$$V2.0) |  |  | 630 nM | > 40 | > 25000 nM | 
7 | CC[C@@](C)(NC(=O)[C@@H]1CCCN1C(=O)C(C)(C)NC(=O)[C@@H](NC(=O)[C@H](CO)NC(=O)[C@@H]1CCCN1C(=O)C(C)(C)NC(=O)[C@H](CC(C)C)NC(=O)[C@H](CC(N)=O)NC(=O)C(C)(C)NC(C)=O)C(C)C)C(=O)N[C@@H](CC(C)C)C(=O)NC(C)(C)C(=O)N1CCC[C@H]1C(=O)N[C@H](CO)CC(C)C (HELM PEPTIDE1{[ac].[Aib].N.L.[Aib].P.S.V.[Aib].P.[CC[C@@](C)(N[*:1])C(=O)[*:2]].L.[Aib].P.[CC(C)C[C@@H](CO)N[*:1]]}$$$$V2.0) |  |  | 560 nM | > 45 | > 25000 nM | 
8 | CC[C@H](C)[C@H](NC(=O)[C@H](CC(C)C)NC(=O)[C@H](CC(N)=O)NC(=O)C(C)(C)NC(C)=O)C(=O)NC(C)(C)C(=O)N1CCC[C@H]1C(=O)N[C@](C)(CC)C(=O)N[C@@H](CC(C)C)C(=O)NC(C)(C)C(=O)N1CCC[C@H]1C(=O)N[C@H](CO)CC(C)C (HELM PEPTIDE1{[ac].[Aib].N.L.I.[Aib].P.[CC[C@@](C)(N[*:1])C(=O)[*:2]].L.[Aib].P.[CC(C)C[C@@H](CO)N[*:1]]}$$$$V2.0) |  |  | 720 nM | > 35 | > 25000 nM | 
9 | CC[C@@](C)(NC(=O)[C@H](CC(C)C)NC(=O)C(C)(C)NC(=O)[C@@H]1CCCN1C(=O)C(C)(C)NC(=O)[C@@H](NC(=O)[C@H](C)NC(=O)[C@@H]1CCCN1C(=O)C(C)(C)NC(=O)[C@H](CC(C)C)NC(=O)[C@H](CCC(N)=O)NC(=O)C(C)(C)NC(C)=O)C(C)C)C(=O)N1CCC[C@H]1C(=O)N[C@H](CO)CC(C)C |  |  | 1320 nM | > 19 | > 25000 nM | 
10 | CCCCCCCC(=O)NC(C)(C)C(=O)NCC(=O)N[C@@H](CC(C)C)C(=O)NC(C)(C)C(=O)NCC(=O)NCC(=O)N[C@@H](CC(C)C)C(=O)NC(C)(C)C(=O)NCC(=O)N[C@H](C(=O)N[C@H](CO)CC(C)C)[C@@H](C)CC |  |  | 930 nM | 9 | 8090 nM | 
11 | CC(=O)NC(C)(C)C(=O)N[C@@H](CC(N)=O)C(=O)N[C@@H](CC(C)C)C(=O)NC(C)(C)C(=O)N1CCC[C@H]1C(=O)N[C@@H](CO)C(=O)N[C@H](C(=O)NC(C)(C)C(=O)N1CCC[C@H]1C(=O)NC(C)(C)C(=O)N[C@@H](CC(C)C)C(=O)NC(C)(C)C(=O)N1CCC[C@H]1C(=O)N[C@H](CO)CC(C)C)C(C)C (HELM PEPTIDE1{[ac].[Aib].N.L.[Aib].P.S.V.[Aib].P.[Aib].L.[Aib].P.[CC(C)C[C@@H](CO)N[*:1]]}$$$$V2.0) |  |  | 710 nM | > 35 | > 25000 nM | 
